Reference: PubChem BioAssay AID504383 (The Scripps Research Institute Molecular Screening Center, 2011)
The whole screen tested about 2,500 compounds, of which about 1,200 (48%) were called active. So high a share suggests a set chosen from earlier hits. This is one part of the list. A number with no mark means an inactive call.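 How the source made its calls: active means mean activation above the low control average plus 3 SD, as set in the primary screen (cut at about 12% in these data); inactive means the rest.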

Target: Troponin I, cardiac muscle (Homo sapiens) + Troponin T, cardiac muscle (Homo sapiens) + Troponin C, slow skeletal and cardiac muscles (Homo sapiens) (UniProt P19429+P45379+P63316)
Test: calcium sensitizers of cardiac thin filaments – biochemical, IANBD-TnC fluorescence, triplicate, confirmation (AID 504383);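 further: 0% = DMSO at 0.472 mM calcium and 100% = DMSO at 2.9 mM calcium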
Details: IANBD-labeled cardiac RTF, Ca2+ sensitivity fluorescence; at 7.2 µM; stronger effect = higher value; scaled from EC20 to saturating calcium; tested at EC20 calcium, 0.472 mM
Method in brief: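 Assay system: labelled regulated thin filament protein complex; schedule: 15 min compound incubation with filaments at 25 °C; benchmarks: low control EC20 calcium, high control EC100 calcium; reagent: Ca2+ 0.472 mM, EC20 level; doses: one dose, 7.2 µM nominal; evaluation: fluorescence gain scaled between EC20 and EC100 calcium controls; signal: filament fluorescence intensity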

SMILES	activation
COc1ccc(OC)c(/C=C2/Sc3ccccc3C2=O)c1	5.85%
CCC(=O)Nc1ccc2c(c1)nc(CCN1CCN(C)CC1)n2C	56% (active)
COCCN(CCOC)Cc1c(O)ccc2c1O/C(=C\c1ccco1)C2=O	9.93%
O=C(COc1ccccc1Cl)N1CCN(c2ccccn2)CC1	10.9%
CCNc1ccc2noc3c2c1C(=O)c1ccccc1-3	15.8% (active)
Cc1ccnc(N2C(=O)c3cccc4c([N+](=O)[O-])ccc(c34)C2=O)c1	16.1% (active)
CSc1nc(C)nc(N/C=C(\C#N)S(=O)(=O)c2ccccc2Cl)n1	6.97%
CC(C)CC[C@@H](O)[C@](C)(O)C1CC[C@@]2(O)C3=CC(=O)[C@@H]4C[C@@H](O)[C@@H](O)C[C@]4(C)C3CC[C@]12C (stereo partly specified)	279% (active)
O=C(Nc1ccc(F)cc1)OCCN1CCN(Cc2ccccc2)CCC1=O	5.99%
COc1ccc(C)cc1NC(=O)C12CCC(C)(C(=O)O1)C2(C)C (stereo unspecified)	26.8% (active)
CNC(=O)N(O)C1N(C)C(=O)N(CC(=O)OC)C1(C)C (stereo unspecified)	55.3% (active)
O=c1ccc2c(-c3ccccc3)c3ccc(O)cc3oc-2c1	88.1% (active)
O=c1oc2c3c4c(cc2c(C(F)(F)F)c1CCN1CCOCC1)CCCN4CCC3	4.32%
COC(=O)CSc1nc2c(c(=O)n(C)c(=O)n2C)n1CCCc1ccccc1	147% (active)
O=C(Cc1ccccc1)Nn1c(O)c(/C=C2\C=Nc3ccccc32)sc1=S	87.3% (active)
COc1ccc2noc3c2c1C(=O)c1ccccc1-3	3.9%
CCOC(=O)c1ccc[n+](CC(=O)Nc2cc(C(F)(F)F)ccc2Cl)c1	13% (active)
C=CCN1C(=O)/C(=C/c2ccc(O)c(OC)c2)S/C1=N/c1nccs1	5.76%
N#Cc1ccccc1OCC(=O)OCC(=O)c1ccc2c(c1)NC(=O)CO2	21.9% (active)
COc1cccc2c1C(=O)c1c(O)c3c(c(O)c1C2=O)CC(O)(C(C)=O)CC3OC1CC(N(C)C)C(O)C(C)O1 (stereo unspecified)	6.16%
COc1cc(/C=C/C=C2/CC/C(=C/C=C/c3ccc(O)c(OC)c3)C2=O)ccc1O	19.4% (active)
O=c1[nH]c2ccc(N=Cc3c(O)ccc4cc(Br)ccc34)cc2[nH]1	0.37%
CN1CCCc2cc3c(C(F)(F)F)cc(=O)oc3nc21	10.7%

SMILES	activation
CCCCNc1ccc2c3c(cccc13)C(=O)N(CCCC)C2=O	5.54%
CCCn1c(CN2CCN(C(=O)OCC)CC2)nc2cc(NC(=O)CC)ccc21	8.96%
Cc1sc2nc(COC(=O)c3cccc(S(=O)(=O)N(C)c4ccccc4)c3)[nH]c(=O)c2c1C	2.91%
O=C(C1CCN(Cc2ccc(OCc3ccccc3)cc2)CC1)N1CCCC1	-1.48%
N#C/C(=C/c1ccc(N2CCCCC2)o1)C(=O)Nc1ccc2ccccc2c1	171% (active)
O=C(O)CSc1nc2ccccc2nc1Cc1ccccc1F	413% (active)
CC(=O)Nc1ccccc1	6.06%
CC(=O)[C@H]1[C@H](C#N)C[C@H]2[C@@H]3CC=C4C[C@@H](O)CC[C@]4(C)[C@H]3CC[C@@]21C	45.3% (active)
Cc1cc(S(=O)(=O)Cc2noc(-c3c(C)noc3C)n2)c(C)cc1Cl	5.06%
CCC(C)NC(=O)C1CC(=O)N(CCc2ccc(F)cc2)C1 (stereo unspecified)	331% (active)
CC(=O)Oc1ccc2c(c1)Oc1cc(OC(C)=O)ccc1C21OC(=O)c2ccccc21	49.7% (active)
CN(C)c1ccc(/C=N/NC(=O)c2cnc3ccccc3c2)cc1	6.1%
CC(=O)Nc1ccc(S(=O)(=O)N2CCN3CCCC3C2)cc1 (stereo unspecified)	6.53%
CCSC1=NSC2=NC(=O)/C(=C\c3coc4ccccc4c3=O)C(=N)N12	74.7% (active)
CC(=O)C1=C(C)N(CC2CC2)C(=O)N[C@H]1c1ccc(Br)cc1	102% (active)
O=C(NCC(=O)N1CCN(c2ncccn2)CC1)c1ccccc1OC(F)F	0.94%
CC1=NN(C(=O)c2ccc(Cn3ccc([N+](=O)[O-])n3)cc2)C(O)(C(F)(F)F)C1 (stereo unspecified)	18.8% (active)
CC1CN(CCCCOc2ccc3ccccc3c2)CC(C)O1 (stereo unspecified)	7.54%
NS(=O)(=O)c1ccc(NC(=O)COc2ccc(C(=O)c3ccc(F)cc3)cc2)cc1	1350% (active)
CC1=CN2C(=N)/C(=C/c3ccc([N+](=O)[O-])o3)C(=O)N=C2S1	14.5% (active)
O=C(CNC(=O)c1cccc(Cl)c1)N/N=C/c1cccnc1	11%
Cc1ccc(-n2c(C)n[nH]c2=S)cc1	6.67%
COc1ccc(OC)c2[nH]c(=O)c(CCNS(=O)(=O)c3ccc(Cl)cc3)cc12	1.64%
